Bioassay records: PubChem BioAssay, several laboratories
BaF3 tox = counter-screen for JAK2V617F inhibitors: parental Ba/F3 viability inhibitors; inhibition, % at 5.6 µM; actives 1.1% (n = 220,000); CellTiter-Glo ATP luminescence;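 active means inhibition above a per-campaign cutoff, the mean inhibition of all tested compounds plus 3 SD, cut at about 27% in these data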;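 further: 0% = DMSO wells and 100% = JAK Inhibitor I control wells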
bCat nuc transl = modulators of beta-catenin nuclear translocation. HeLa beta-catenin nuclear translocation, immunofluorescence imaging. nuclear translocation activity, % at 5 µM. actives 0.3% (n = 190,000). AID 1665;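 active means nuclear translocation activity above 50% at 5 µM, with a well cell count of 50 or more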;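 further: per-cell ratio of nuclear to cytoplasmic median beta-catenin stain intensity; plate controls were DMSO negative control for no effect and GSK-3 inhibitor IX positive control for full effect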
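Test system: human HeLa cell line; Doses: 5 µM primary, 0.02–20 µM confirmation; Incubation: 24 h compound exposure, 37°C; Detection: beta-catenin immunofluorescence imaging with DAPI; Read-out: beta-catenin nuclear/cytoplasmic ratio, % activation.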
APP transl inh = APP translation inhibition; SH-SY5Y APP 5'UTR-luciferase reporter, luminescence; actives 0.82% (n = 190,000); AID 1285; inhibition, % at 2 µM;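 active means inhibition above a set limit, derived from the sample mean plus 3 SD, cut at about 45% in these data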
L major viab = inhibitors of Leishmania major promastigote growth | Leishmania major promastigotes, resazurin fluorescence viability | inhibition, % at 10 µM | actives 9% (n = 200,000) | AID 1063; in the data active means inhibition above about 50%;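 further: promastigotes grown with compound for 44 hours at 28 °C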
Ba/F3 V617F tox = loss of viability in JAK2V617F-driven Ba/F3 cells. Ba/F3 EpoR-JAK2V617F viability, ATP luminescence. inhibition, % at 5.6 µM. actives 1.1% (n = 220,000);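 active means inhibition above the campaign mean plus 3 SD over all tested compounds, cut at about 24% in these data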;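 further: cytokine-independent growth of Ba/F3 cells driven by EpoR plus mutant JAK2; 0% = DMSO-treated cells and 100% = JAK inhibitor I control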
MT stabilizer = microtubule stabilizers in HeLa cells; HeLa tubulin immunostaining HCS, 24 h; share of cells brighter than vehicle mean+2SD; % tubulin-high responders, % at 10 µM; actives 0.83% (n = 200,000); AID 2205;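 active means plate Z-score above 3 for both tubulin-high and condensed-nucleus cell shares, with cell loss under 80%, at 10 µM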;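 further: anti alpha tubulin signal scored within the nucleus-defined area of each cell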
* marks the source's active call; other numbers are inactive results; . = no result shown. An excerpt weighted towards active compounds, which were near 9.6% of everything screened.

SMILES	BaF3 tox	bCat nuc transl	APP transl inh	L major viab	Ba/F3 V617F tox	MT stabilizer
COc1ccc(CN2CCNC(=O)C2CC(=O)NCCc2nc(C)c(C)s2)c(OC)c1 (centres undefined)	-2	0	.	.	-4	.
O=C(NCC(=O)N(c1cccnc1)C(C(=O)NC1CCCC1)c1ccc(F)cc1)c1ccco1 (centres undefined)	4	3	21	-4	2	2
Cc1ccc(/C=N/NC(=O)CN(Cc2ccccc2)S(=O)(=O)c2ccc3c(c2)OCCO3)cc1	2	.	-8	95*	-2	2
COc1ccc(-c2nsc(C(=O)N(c3ccc(F)cc3)C(C(=O)NC3CCCC3)c3ccc(OC)cc3)c2N)cc1 (centres undefined)	8	-1	-6	90*	1	4
COc1ccc(C)cc1NC(=O)C(NCC1CCCO1)c1ccccc1 (centres undefined)	7	6	17	-4	1	3
CCCOc1ccc(OCCCCNC(C)CC)cc1 (centres undefined)	6	-2	-16	99*	1	2
CCOC(=O)c1c(/N=C/N(C)C)sc(/C=N/Nc2ccccc2)c1-c1ccccc1Cl	6	-1	6	49	2	4
Cc1cccc(Cn2cc(/C=C/[N+](=O)[O-])c3ccccc32)c1	7	4	13	77*	-1	3
O=C(Nc1ccccc1)C1=C[C@@H](c2ccc(C(F)(F)F)cc2)C[C@@H](OCc2ccc(CO)cc2)O1	3	2	7	65*	4	1
Cc1ncc(CO)c(/C=N/NC(=S)Nc2ccc(Cl)c(Cl)c2)c1O	5	-1	32	73*	0	4
COC(=O)c1ccc(COc2ccc(/C=N/O)cc2OC)o1	6	1	2	5	0	3
CCOc1ccccc1NC(=O)/C=C/C(N)=O	5	.	2	100*	2	2
CC(C)CCNC(=S)Nc1ccc([N+](=O)[O-])cc1	5	3	3	68*	2	3
CC(=O)NC(C)c1nc2ccccc2n1CC(=O)NC(C)CCc1ccccc1 (centres undefined)	3	7	0	1	2	3
O=S(=O)(c1ccccc1)c1cnn(-c2ccccc2)c1-c1ccc(Cl)cc1	-1	-2	18	55*	-6	3
CC[n+]1c(/C=C(\C)Nc2ccccc2)sc2ccccc21	1	-1	11	99*	-3	2
Cn1c(S(=O)(=O)c2ccc([N+](=O)[O-])cc2)nc(Br)c1Br	-2	1	.	.	5	.
COc1ccc(-c2noc(CCCC(=O)NCc3ccco3)n2)cc1OC	5	-8	-3	-1	-2	2
COC(=O)C1=CNC=C(C(=O)OC)C1c1ccc(C(=O)OC)cc1	4	-5	2	-4	1	3
COc1ccc2ncc(S(=O)(=O)c3ccccc3)c(N3CCN(c4ccccc4)CC3)c2c1	2	.	-2	99*	1	2
COC(=O)c1c(N2C(=O)[C@H]3[C@@H](C2=O)[C@]2(C(=O)Nc4ccc(C)cc42)N2CCC[C@@H]32)sc(C)c1C	0	1	13	14	-2	2
O=C1/C(=C/C=C/c2ccccc2)Oc2c1ccc(O)c2CN1CCN(CCO)CC1	-7	0	.	.	-4	.
COc1ccc(C2=NOC(COc3ccc4c(C)cc(=O)oc4c3)C2)c(OC)c1 (centres undefined)	70*	2	73*	.	78*	.
CCNC(=O)CCCOc1ccc(Cl)cc1Cl	4	-1	1	-1	3	4
CCCCNc1ccc(C(=O)O)cc1	0	-1	.	.	-3	.
SMILES	BaF3 tox	bCat nuc transl	APP transl inh	L major viab	Ba/F3 V617F tox	MT stabilizer
Fc1ccc(-c2nc(-c3cccs3)[nH]c2-c2ccc(F)cc2)cc1	3	-2	10	99*	-3	2
COc1cccc(C2CC(c3cccs3)=NN2C(=S)Nc2ccccc2)c1OC (centres undefined)	0	3	18	65*	-2	2
OCCC1CN(Cc2nc3ccccc3s2)CCN1CCc1ccccc1 (centres undefined)	1	3	-2	84*	-2	1
COCCn1c(=NC(=O)c2cc3ccccc3oc2=O)sc2cc(S(N)(=O)=O)ccc21	5	1	10	-8	-2	4
O=C(c1ccc(Cl)cc1)c1ccc(CN2C(=O)c3ccccc3C2=O)o1	0	-1	18	-4	-5	3
COc1ccc(NC(=S)N(CCCN2CCCC2)Cc2cccs2)cc1	11	1	-5	80*	4	5
CCSc1nc2ccccc2n1C(=O)/C=C\c1ccc(OC)c(OC)c1	1	4	-4	90*	1	3
CCCCNC(=O)CSc1nc2cc3c(cc2c(=O)n1CCCC(=O)NCCc1ccc(OC)c(OC)c1)OCO3	5	10	-6	12	1	2
O=C(c1ccccc1)c1ccc(N2CCOCC2)c(NC(=O)c2ccco2)c1	7	.	20	64*	2	2
O=c1c2[nH]c3ccc(F)cc3c2ncn1CC1CCCO1 (centres undefined)	0	0	.	.	4	.
Cc1c(NC(=O)CSc2nccn2C)c(=O)n(-c2ccccc2)n1C	1	-3	15	-1	0	3
CC(=O)N1CCN(c2cc(N3CCCC3)c(F)cc2[N+](=O)[O-])CC1	7	-2	10	2	2	2
COc1ccc(OC)c(-n2c(Cn3c(-c4ccccn4)nc4ccccc43)n[nH]c2=S)c1	6	-8	-18	-3	3	5
Cc1cc(C)c2c3c(sc2n1)C1(CCSCC1)C(C#N)=C(N)O3	5	0	-12	100*	2	2
COc1ccc(C2=C/C(=C\c3cccc(OC(C)=O)c3)C(=O)O2)cc1	2	0	2	51*	-1	3
COCCN(C(=S)Nc1c(C)cc(C)cc1C)C(C)c1cccs1 (centres undefined)	-1	1	-6	98*	-2	3
CC1=NNC(=O)C1CCC(=O)N/N=C/C(Br)=C/c1ccccc1 (centres undefined)	2	3	82*	-5	-1	3
CC1(C)[C@H]2CC=C(CN3CCC(N4CCC(C(=O)N5CCCC5)CC4)CC3)[C@@H]1C2	12	1	14	89*	2	3
Cc1nc(NC(=O)CSc2nc3cccnc3n2C2CCCCC2)sc1C	6	2	-3	-4	2	3
CC1CCCC(NC(=O)COC(=O)/C=C/c2ccc(S(=O)(=O)N3CCOCC3)cc2)C1C (centres undefined)	-1	1	.	.	0	.
O=C(Nc1ncc(Cc2ccccc2Cl)s1)C1=NCCN1	7	-1	25	73*	4	3
